# High-throughput results as filed in PubChem.
# NF-kB expr up = activators of NF-kB expression in neurons, primary screen, cell-based, HTS. human neuronal cells, NF-kB reporter expression; active compounds read high. fold change at 12.5 µM. hit rate 1.6% among 190,000. AID 1239, 2008; in the data active = fold change above about 3.3
# APP 5'UTR act = activators of APP 5'UTR luciferase reporter, primary screen, SH-SY5Y cells; SH-SY5Y APP 5'UTR luciferase reporter, luminescence; zero percent = DMSO vehicle wells; activation, % at 2 µM; hit rate 1% among 190,000; AID 1276, 2008;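 active = activation above a set limit, based on mean plus 3 SD of controls, cut at about 140% in these data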
# FLuc stim CS = FLuc activators, initial screening, artefact control for FLuc-dependent activation tests, biochemical, ATPlite luminescence | ATPlite luciferase biochemical, 10 min; 0 = ATP-free wells, 1 = DMSO control | 200,000 tested, under 10 active | activation factor at 10 µM | Luciferin 4-monooxygenase (Photinus pyralis), P08659;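 active = luciferase activation factor, scaled between plate controls, of at least 2 with compound at 10 µM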
# Target sequence (P08659 whole entry, looked up): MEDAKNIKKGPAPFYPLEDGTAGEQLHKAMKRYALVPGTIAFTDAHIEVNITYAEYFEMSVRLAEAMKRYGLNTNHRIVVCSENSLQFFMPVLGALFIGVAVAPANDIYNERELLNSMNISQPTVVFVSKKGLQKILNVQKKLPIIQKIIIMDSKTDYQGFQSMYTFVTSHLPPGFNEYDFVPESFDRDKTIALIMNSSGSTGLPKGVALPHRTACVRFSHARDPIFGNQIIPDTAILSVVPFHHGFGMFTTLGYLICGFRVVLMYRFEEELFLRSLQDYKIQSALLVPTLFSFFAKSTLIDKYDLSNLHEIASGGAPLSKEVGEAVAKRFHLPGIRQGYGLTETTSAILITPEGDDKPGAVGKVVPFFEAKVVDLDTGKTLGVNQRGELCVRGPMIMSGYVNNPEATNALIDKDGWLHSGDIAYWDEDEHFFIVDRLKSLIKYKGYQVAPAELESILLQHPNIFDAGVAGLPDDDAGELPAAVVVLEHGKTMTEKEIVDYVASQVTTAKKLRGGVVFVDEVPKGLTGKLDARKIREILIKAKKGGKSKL
#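 Assay system: Luciferase/luciferin detection reagent, cell-free biochemical luciferase assay / Also added: ATP substrate / Schedule: 10 min at ambient temperature / Measured by: luminescence measurement of luciferase light output / Benchmarks: low control with PBS replacing ATP, high control enzyme plus ATP without compound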
# FLuc inh counter = firefly luciferase enzyme inhibitors, primary screen, artefact control for luciferase-based inhibitor screens, biochemical, luminescence, ATPLite; Luciferin 4-monooxygenase (Photinus pyralis), P08659; 10 min; inhibition, % at 10 µM; hit rate 1.5% among 200,000; AID 1006, 2008;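 active = inhibition above about 50% when tested at 10 µM, limit read from the data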
# STAT1 activator = STAT1 signaling activators, primary screen, cell-based, HTS, luciferase reporter; AID 932, 2007; hit rate 2.6% among 200,000; activation (% of control), % at 5.5 µM; NIH 3T3 STAT1-luciferase reporter, IFN-gamma, luminescence; 100% = IFN-gamma alone, no compound;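 active = activation above the screen-wide mean activation plus 3 SD, cut at about 130% in these data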
# A number is an active result; . = inactive; / = no result shown. Shown are actives, neighbours in structure and some others; about 4.1% of the full set was active somewhere.
SMILES,NF-kB expr up,APP 5'UTR act,FLuc stim CS,FLuc inh counter,STAT1 activator
CCc1nnc(NC(=O)CSc2nc3cc4c(cc3cc2CC)OCCO4)s1,3.5,.,.,.,.
CCOC(=O)C(C)n1cnc2c(nnn2-c2ccc(C)cc2)c1=O (stereo unspecified),.,.,.,.,.
CC(C)(C)c1ccc(C(=O)CC(=O)c2cc(Cl)ccc2O)cc1,.,.,.,.,.
COCCn1c(C)cc(C(=O)CSc2n[nH]c(N)n2)c1C,.,.,.,.,.
CCOC(=O)CSc1ncc(OC)c(Sc2ccc(OC)cc2)n1,.,/,.,.,.
O=C(N/N=C1\CCCCc2ccccc21)c1ccccn1,.,.,.,.,.
CCOC(=O)c1ccc(COC(=O)c2ccc(-c3nnc(-c4ccccc4)o3)cc2)o1,/,.,/,/,129.5
Cc1ccc(C2=N/C(=C/c3cccs3)C(=O)N2Nc2ccccc2)cc1,.,/,.,.,.
COC(=O)CCc1c(C)nn(-c2ccccc2)c1C,.,.,.,.,.
O=C(N/N=C/c1ccc2cccnc2c1)c1ccco1,3.5,166,.,88,.
Cc1cccc(C(=O)NC(=S)Nc2ccc(Cc3ccncc3)cc2)c1,.,.,.,.,.
Cc1ccc(-c2c(C)sc(=NC(=O)c3ccco3)n2C)cc1,.,.,.,86,129
O=C(NCc1ccccc1F)C1CCCN1C(=O)NC1CCCCC1 (stereo unspecified),.,.,.,.,.
N/C(=N\OC(=O)C12CC3CC(CC(C3)C1)C2)c1ccccn1,.,.,.,66.0,142.4
CC1CCN(C(=O)Cn2cc(SCC(=O)NCC3CCCO3)c3ccccc32)CC1 (stereo unspecified),.,.,.,.,.
Cc1cc(N)n2ncc(-c3ccc(Cl)cc3)c2n1,.,.,.,.,140
Cc1ccc(C(=O)/C=C2\NCC(C)NC2=O)cc1 (stereo unspecified),.,.,.,68.7,.
Cc1ccccc1C1=N/C(=C/c2cccs2)C(=O)O1,.,.,.,85,.
COc1ccc2c(c1)NC(c1cc(Cl)cc(Cl)c1O)c1cccn1-2 (stereo unspecified),3.7,.,.,.,.
Cc1ccc2nc(-c3cccc(N)c3)oc2c1,3.92,/,.,93.0,.
CN(C)CCCN(C(=O)c1cccs1)c1nc(-c2ccccc2)cs1,.,.,.,.,.
Cc1cc2n(n1)SC(Nc1ccccc1)N2 (stereo unspecified),.,.,.,.,.
Cc1sc(NC(=O)c2ccc(F)cc2)c(CN2CCCCCC2)c1C,.,.,.,.,131
CCOc1ccc(/C=C/C(=O)Nc2cccc(C(C)=O)c2)cc1,.,.,.,64,136
Cc1ccccc1SCCNC(=O)CCc1ccccc1,.,.,.,.,148.7
SMILES,NF-kB expr up,APP 5'UTR act,FLuc stim CS,FLuc inh counter,STAT1 activator
Cc1ccc(NC(=O)/C(C#N)=C/c2ccsc2)c(C)c1,.,.,.,.,137.4
CC(/C=N/NC(=O)Cn1nccc1C)=C\c1ccc(C(C)C)cc1,.,.,.,.,129
Cc1ccc(-c2noc(-c3ccoc3C)n2)cc1,.,.,.,.,154
Cc1[nH]c2ccccc2c1C1(O)C(=O)N(Cc2ccc3c(c2)OCO3)c2ccccc21 (stereo unspecified),3.3,.,.,.,.
Cc1ccc2nc(NC(=O)COC(=O)c3ccncc3)sc2c1,.,.,.,.,.
O=C(Nc1ccc2c(c1)OCCO2)Nc1ccc2c(c1)OCO2,6.6,174,.,93,.
CNC(=S)N(CCc1ccc(S(N)(=O)=O)cc1)C1CC(=O)N(c2ccccc2F)C1=O (stereo unspecified),.,.,.,.,.
Cc1ccc2nc3ccc(N4CCN(C)CC4)nn3c(=O)c2c1,.,.,.,.,137
Cc1ccccc1Nc1nnc(SCC2CCCCO2)s1 (stereo unspecified),6.1,146,.,60,129
CCSc1nnc(NC(=O)[C@H](C)N2C(=O)C3CC=CCC3C2=O)s1 (stereo partly specified),.,.,.,.,.
O=C(COc1ccccc1F)N/N=C1\CCCc2ccccc21,.,.,.,.,138.9
CCOc1ccc(-c2n[nH]c(C(=O)NN)c2C)cc1,.,.,.,.,129
Oc1ccc(/C=N/Nc2nc(N3CCCC3)nc(N3CCCC3)n2)cc1O,.,.,.,.,132
c1ccc(OCc2nc(-c3ccccc3)no2)cc1,.,.,.,.,142
CCOC(=O)c1cc(NC(=O)Nc2ccccc2Cl)c(C)nc1C,.,.,.,.,.
c1ccc2c(c1)CCCn1nnnc1-2,.,.,.,.,.
Cc1ccc2ccc(C(Nc3ccccn3)c3ccccc3)c(O)c2n1 (stereo unspecified),.,.,.,.,.
Cc1occc1C(=O)N/N=C/C=C/c1ccccc1[N+](=O)[O-],.,.,.,.,.
O=C(/C=C/c1ccc(Br)cc1)NC1CCCCCC1,.,.,.,.,.
O=C1CCCc2nc3c(cc21)C(O)Oc1ccccc1-3 (stereo unspecified),/,.,.,.,.
COC(=O)C1=NN(C(=O)c2cccc(Cl)c2)C(O)(C(C)(C)C)C1 (stereo unspecified),.,.,.,.,.
Clc1ccc(-c2cn3c(n2)CCC3)cc1,3.5,.,.,.,.
Cc1cccc(C)c1NC(=O)Nc1ccc2c(c1)OCO2,.,.,.,.,.
Cc1ccc(C)c(NC(=S)Nc2ncccc2C)c1,.,.,.,.,132
O=C(Nc1cccc(Cl)c1)Nc1nnc(CC2=CCCCC2)s1,.,.,.,.,.
SMILES,NF-kB expr up,APP 5'UTR act,FLuc stim CS,FLuc inh counter,STAT1 activator
O=C(O/N=C1\CCCc2ccccc21)C1CC1,.,.,.,.,.
Cc1ccc(S(=O)(=O)c2c(C)nn(C(C)(C)C)c2OC(=O)c2ccc(Br)o2)cc1,.,.,.,.,.
Cc1ccc(C(=O)O/N=C2\CCCc3ccccc32)cc1,.,.,.,94,135
COc1ccc(C(=O)Cc2ccccc2)cc1OC,.,.,.,.,.
Cc1cccc(OCC(=O)Nc2ccc3c(c2)OCCO3)c1,.,.,.,54,.
O=C(CCSCc1ccccc1)Nc1ccc2c(c1)OCCO2,.,.,.,.,.
CC(=O)c1c(C)[nH]c(C(=O)Nc2ccc(Cl)c(S(=O)(=O)N(C)C)c2)c1C,.,.,.,.,.
CN(C)C(/C=C/Nc1cccc([N+](=O)[O-])c1)=C(C#N)C#N,.,.,.,.,.
COc1cc(OC)c(OC)cc1/C=N/NC(=O)C[n+]1ccccc1,.,.,.,.,.
C#CCN1C(=O)C(O)(c2c(C)[nH]c3ccccc23)c2ccccc21 (stereo unspecified),/,.,/,/,/
Cc1nnc(SCC(=O)Nc2nsc(-c3ccc(C(C)(C)C)cc3)n2)s1,8.6,147,.,.,141
O=C(NN=C1CCCCCCC1)c1ccccn1,.,170.0,.,.,.
O=c1oc(Nc2cccc(F)c2)nc2ccccc12,.,.,.,.,.
COC(=O)c1ccc(Sc2nnnn2-c2ccccc2)c([N+](=O)[O-])c1,4,.,.,.,.
CC(=O)c1cnn(-c2nc3c(C)cccc3s2)c1C,3.9,.,.,.,.
